Source: PubChem
Jurkat NFkB inh: inhibitors of the PMA/ionomycin-induced NF-kB reporter in Jurkat cells; AID 435003; inhibition, % at 4 µM; actives 0.53% (n = 330,000); PMA/ionomycin-induced NF-kB luciferase reporter, luminescence; in the data active = inhibition above about 50%
NR2E3 ag-1: human photoreceptor-specific nuclear receptor agonism. Q9Y5X4. actives 0.35% (n = 360,000). inhibition of corepressor binding, % at 3.98 µM. CHO-S Gal4-NCOR/VP16-NR2E3 two-hybrid, luciferase. AID 602229;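 active = inhibition above the mean of all tested compounds plus 3 SD, cut at about 70% in these data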;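 also: 0% = DMSO with NR2E3 transfected cells and 100% = cells lacking NR2E3 construct; higher means lower luciferase signal from less NR2E3 corepressor binding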
Target sequence (Q9Y5X4 whole entry, looked up, the tested form may be a part): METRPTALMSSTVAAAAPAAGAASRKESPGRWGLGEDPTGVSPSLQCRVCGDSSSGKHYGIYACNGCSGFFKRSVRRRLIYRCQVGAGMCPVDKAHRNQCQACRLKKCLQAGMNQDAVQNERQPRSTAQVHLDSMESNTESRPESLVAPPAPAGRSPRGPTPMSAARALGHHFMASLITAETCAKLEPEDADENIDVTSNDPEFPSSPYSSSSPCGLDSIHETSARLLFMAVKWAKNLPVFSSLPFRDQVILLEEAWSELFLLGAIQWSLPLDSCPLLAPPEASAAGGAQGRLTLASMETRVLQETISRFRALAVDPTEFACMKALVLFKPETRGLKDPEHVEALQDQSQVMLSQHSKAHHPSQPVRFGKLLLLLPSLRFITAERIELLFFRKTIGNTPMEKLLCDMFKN
697 NFkB inh: inhibitors of the PMA/ionomycin-induced NF-kB reporter in 697 B cells; AID 435022; inhibition, % at 4 µM; actives 0.33% (n = 330,000); 697 B-cell NF-kB luciferase reporter, 16 h; in the data active = inhibition above about 35%
GalR3 antagonist: antagonists of human GalR3 | O60755 | HEK293 GalR3-CNG cAMP membrane potential fluorescence; galR3 body fused to GalR1 C-terminus | inhibition, % at 3 µM | actives 0.44% (n = 360,000);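 active = inhibition above the screen-wide average plus 3 SD, cut at about 13% in these data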;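 also: forskolin and galanin both at EC90 stimulate the cells; cAMP rise reported by CNG channel membrane potential dye signal; 0% = forskolin plus galanin with DMSO and 100% = forskolin alone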
Target sequence (O60755 1-299 limits assumed): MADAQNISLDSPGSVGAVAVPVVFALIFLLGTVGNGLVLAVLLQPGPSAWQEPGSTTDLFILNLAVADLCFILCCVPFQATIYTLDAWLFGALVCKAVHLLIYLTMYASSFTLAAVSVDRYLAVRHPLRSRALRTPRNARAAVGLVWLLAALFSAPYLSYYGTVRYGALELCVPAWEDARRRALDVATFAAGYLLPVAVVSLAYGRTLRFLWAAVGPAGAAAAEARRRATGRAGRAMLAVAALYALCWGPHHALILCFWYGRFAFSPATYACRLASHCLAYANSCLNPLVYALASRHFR
NR2E3 ag-2: NR2E3 (human) agonism | Q9Y5X4 | GST-NR2E3/biotin-RetCOR TR-FRET, 1536-well | inhibition of corepressor binding, % at 4.78 µM | actives 0.12% (n = 320,000);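 active = percent inhibition above the cutoff of mean plus 3 SD of all tested compounds, set per screening campaign, cut at about 20% in these data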;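 also: 0% = DMSO wells and 100% = biotin wells as full block of FRET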
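Material – GST-tagged NR2E3 plus biotinylated RetCOR corepressor · Quantity – NR2E3 fusion 1.35 nM · Times – 5 h incubation at 4 °C · Medium – pH 7.5 Tris-based buffer · Technique – TR-FRET, Eu(K)-anti-GST donor, streptavidin-D2 acceptor, ex 340, em 617/671 nm · Benchmarks – high control biotin, low control 0.6% DMSO · Format – 1536-well plates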
Gli-Sufu block: Gli-Sufu pathway antagonism | Sufu-KO-LIGHT fibroblasts, Gli luciferase reporter luminescence | inhibition, % at 5 µM | actives 0.74% (n = 340,000) | AID 588413;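 active = inhibition above about 55%, limit read from the data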;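 also: 0% = DMSO-treated cells and 100% = wells with medium but no cells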
Gli-Sufu confirm: confirmation of Gli-SUFU pathway antagonists; shares compounds with Gli-Sufu block; Sufu-KO-LIGHT cells, Gli luciferase reporter, luminescence; inhibition, % at 5 µM; actives 40% (n = 2,500);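 active = mean inhibition at 5 µM reaching about 45%, limit read from the data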;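 also: plate controls were DMSO-treated cells for no effect and wells lacking cells for full effect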
SufuKO cytotox: counter-screen for Gli-SUFU antagonists: cytotoxicity; actives 32% (n = 2,500); shares compounds with Gli-Sufu block; cytotoxicity, % at 5 µM; Sufu-KO-LIGHT cells cytotoxicity, ATP luminescence;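 active = mean cytotoxicity at 5 µM above about 25%, limit read from the data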;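 also: cells exposed to compound overnight for roughly 16 to 18 hours; plate controls were DMSO wells with cells for no effect and medium without cells for full effect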
Wnt3a counter: inhibits Wnt3a reporter, counter-screen for Gli-SUFU antagonists; AID 651995; inhibition, % at 6.25 µM; shares compounds with Gli-Sufu block; actives 20% (n = 2,500); Wnt-LIGHT cells, Wnt3a-driven luciferase reporter, luminescence;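 active = mean inhibition above about 25%, limit read from the data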
* hit, by the source's call; / = not tested or not shown. Rows were chosen to be rich in hits. Some 1.8% of all compounds tested hit in one or more screens of this group.

SMILES	Jurkat NFkB inh	NR2E3 ag-1	697 NFkB inh	GalR3 antagonist	NR2E3 ag-2	Gli-Sufu block	Gli-Sufu confirm	SufuKO cytotox	Wnt3a counter
Cn1c(C(=O)NCC2CCCO2)cc2oc3ccccc3c21 (stereo not drawn)	-97.2	-112.9	-128.9	-4.1	0.1	-98.3	/	/	/
CCOC(=O)C1=C(C(=O)OCC)C2N(Cc3ccc(C#N)cc3)c3ccccc3[C@@]23C[C@@H](C(=O)OC)N(S(=O)(=O)c2ccccc2C)C3=N1 (stereo partly drawn)	/	/	/	1.6	/	/	/	/	/
Cc1ccc(Nc2ncnc3sc(C)c(C)c23)cc1	-36.1	-68.6	-33.2	-1.2	-3.5	-11.2	/	/	/
CCOC(=O)N1CCN(C(=O)c2ccc3c(c2)N(Cc2cccc(Cl)c2)C(=O)c2ccccc2S3=O)CC1 (stereo not drawn)	12.2	5.3	-12.8	-5.6	2.3	55.9*	12.3	12.0	2.4
CC(=O)N(c1ccc(Cl)cc1)c1c[nH]c2ccccc12	17.2	-2.3	4.7	-6.0	0.1	55.7*	13.6	7.5	-11.3
CCCCCCOc1ccc(/C(C)=N/NC2=NCCN2)cc1[N+](=O)[O-]	45.7	-80.8	-57.1	7.2	4.1	15.7	/	/	/
CCOC(=O)c1c(C)[nH]c(C)c1S(=O)(=O)NCCN1CCN(c2ccccc2F)CC1	27.9	13.2	7.6	-9.1	-5.3	67.0*	20.9	12.2	-16.7
COc1ccc(-c2nc(N)ncc2-c2csc(C)n2)c(O)c1	-3.2	7.2	-7.0	-3.9	0.4	99.0*	23.4	3.1	21.2
O=C(/C=C/c1ccc(F)cc1)Nc1ccc(S(=O)(=O)Nc2ncccn2)cc1	10.8	16.5	5.0	2.6	-1.1	-1.7	/	/	/
C[C@H](CO)N1C[C@H](C)[C@@H](CN(C)C(=O)Nc2ccc(N3CCN(C)CC3)cc2)OCc2cn(nn2)CCCC1=O	/	/	/	-6.5	/	/	/	/	/
O=C(C1CCN(Cc2ccc(F)cc2)CC1)N(CCc1ccccc1)Cc1ccccc1	-0.3	0.3	5.2	-5.0	1.6	58.3*	24.4	2.1	-49.4
CN(CC(=O)O)S(=O)(=O)c1ccc2c(c1)n(C)c(=O)c(=O)n2C	7.5	0.1	9.7	3.4	2.3	62.8*	10.4	-2.5	-3.2
CC(C)CC(OC(=O)c1ccc(Cl)nc1)C(=O)NC1CCCC1 (stereo not drawn)	-2.1	19.5	9.1	-4.5	2.1	55.8*	15.9	8.6	50.1*
Nc1cccnc1Sc1cccc(Cl)c1	-13.6	-5.0	-2.0	-3.2	-0.5	-19.1	/	/	/
Cc1nc2ncnn2c(N2CCN(S(=O)(=O)c3ccc(Br)cc3)CC2)c1C	32.3	-14.1	-45.9	6.1	0.9	57.4*	32.6	0.9	1.3
O=C(CSC1=NCCS1)Nc1ccc2ccccc2c1	-23.8	-11.0	0.0	-2.9	-1.4	-4.4	/	/	/
CC1(C(=O)Nc2ccc3nc[nH]c3c2)CCN1C(=O)c1ccccc1CCc1ccccc1 (stereo not drawn)	/	-6.7	/	-3.7	/	/	/	/	/
O=C(N[C@@H](Cc1cccnc1)C(=O)N1CCC[C@H]1C(=O)NC1CCCC1)C1CCCC1	/	/	/	-7.5	/	/	/	/	/
CCCNC(=O)c1ccccc1NC(=O)c1ccc2c(=O)n3c(nc2c1)CCC3	-5.8	-27.7	-9.5	-3.5	0.9	95.7*	21.9	14.6	-0.7
Cc1cccc(NS(=O)(=O)c2ccc(C)c(NS(=O)(=O)c3cccs3)c2)c1	5.8	20.1	18.4	-3.3	/	96.4*	13.5	11.9	-11.0
O=C(c1ccco1)N1CCN(S(=O)(=O)c2cccc([N+](=O)[O-])c2)CC1	4.1	-5.5	7.8	-7.0	-1.7	-6.0	/	/	/
CN(C)c1cc(Nc2ccc(O)cc2)c([N+](=O)[O-])c2nonc12	-16.0	-19.6	-29.5	5.0	-0.7	5.1	/	/	/
NCC(=O)Nc1ccc(Cl)cc1C(=O)c1ccc[nH]1	-2.3	5.7	28.6	-11.7	/	51.5	33.4	0.4	11.5
Cc1ccc(S(=O)(=O)NCCOc2nc(N(C)C)nc(N3CCOCC3)n2)cc1	-14.2	-2.0	0.9	1.2	3.6	94.9*	13.4	10.9	-12.6
COc1ccc(Cc2noc(CN(C)CC(O)c3ccccc3)n2)cc1OC (stereo not drawn)	-5.6	-12.9	2.2	-2.4	-0.2	-4.7	/	/	/
SMILES	Jurkat NFkB inh	NR2E3 ag-1	697 NFkB inh	GalR3 antagonist	NR2E3 ag-2	Gli-Sufu block	Gli-Sufu confirm	SufuKO cytotox	Wnt3a counter
CCOC(=O)Cc1c(C)nc2c(-c3ccccc3)cnn2c1C	-19.6	-14.1	-23.2	-4.8	1.0	-17.5	/	/	/
COc1cc(NC(=O)c2cc3ccccc3cc2OC)ccc1NC(=O)c1cccs1	2.6	-15.4	27.9	-3.2	5.3	56.8*	34.5	15.6	-71.4
O=C(CN1CCOCC1)NCc1cc([N+](=O)[O-])ccc1O	-1.1	16.1	-10.5	-5.9	0.7	55.1*	22.4	0.4	-2.8
O=C(NCCCN1CCOCC1)c1ccccc1	-9.5	-0.2	-0.1	-0.1	-2.3	61.3*	28.5	13.0	2.9
Cc1ccc(N(CC(=O)NCc2ccc(F)cc2)S(=O)(=O)c2c(C)n[nH]c2C)cc1	-4.6	5.5	-46.6	1.7	0.7	73.2*	14.0	7.3	-48.9
CN(CCC#N)C(=S)NC(=O)c1ccc(S(=O)(=O)N2CCOCC2)cc1	3.7	7.4	11.1	-0.4	2.2	1.1	/	/	/
CCC1(c2ccc(F)cc2)NC(=O)N(CC(=O)N2CCN(S(=O)(=O)c3ccc(C)cc3)CC2)C1=O (stereo not drawn)	-7.8	2.1	-11.7	-2.8	7.6	4.4	/	/	/
COc1ccc(/C=C/C2=CCN(Cc3ccc(OC)cc3)CC2)cc1	-11.2	-15.3	-7.8	-11.6	-0.6	50.4	17.7	10.6	-48.1
COC(=O)C1=C(C)NC(C)=C(C(=O)OC)C(N2C(=O)CCC2=O)C1 (stereo not drawn)	/	/	/	-4.1	/	/	/	/	/
CCSc1nnc(N)s1	-8.0	5.2	-11.0	-4.0	-1.0	-10.8	/	/	/
CNC[C@@H]1OCc2cnnn2CCCC(=O)N([C@@H](C)CO)C[C@H]1C	/	/	/	-7.2	/	/	/	/	/
COCCN(CCOC)C(=O)[C@@H](Cc1ccccc1)NC(=O)[C@H]1O[C@@H](n2ccc(N)nc2=O)[C@H](O)[C@@H]1O	/	/	/	-0.5	/	/	/	/	/
COc1cccc(Cn2c(-c3cccs3)noc2=O)c1	3.0	13.7	-8.6	-5.5	-1.1	99.1*	19.9	8.3	-37.4
CCCCCCCCN1C(=O)[C@@H](CC(=O)NCC23CC4CC(CC(C4)C2)C3)C[C@@]2(C(=O)OC)C1=C[C@H](C1CCCC1)O[C@@H]2C	/	/	/	-7.1	/	/	/	/	/
